In ChEMBL document CHEMBL4619796, “Discovery of 3-Quinazolin-4(3H)-on-3-yl-2,N-dimethylpropanamides as Orally Active and Selective PI3Kα Inhibitors” (ACS Med Chem Lett, 2020):

Columns and labels:
[1] = Cmax in BALB/c mouse at 10 mg/kg, po by HPLC analysis; format: ADME, organism-based; design: dose 10 mg/kg, route oral; details: in vivo
[2] = Clearance in BALB/c mouse at 1 mg/kg, […] by HPLC analysis; format: ADME, organism-based; details: in vivo
BT-474 = assay: Antitumor activity against PI3KCA mutant human BT474 cells xenografted in BALB/c nude mouse assessed as tumor growth inhibition at 30 mg/kg, po administered once daily for 21 days by caliper method relative to control; format: functional; details: BT-474, po, 504 h, read-out: TGI
How it was run: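 BT-474 (PIK3CA mutant human breast ductal carcinoma) subcutaneous xenografts in Balb/c nude mice. Oral dosing once daily for 21 days. Vehicle 0.5% MC + 0.2% Tween 80. Read-out is tumor growth inhibition.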

[3] = Volume of distribution in Sprague-Dawley rat at 1 mg/kg, iv by HPLC analysis; format: ADME, organism-based; details: in vivo
[4] = Clearance in Sprague-Dawley rat at 1 mg/kg, iv by HPLC analysis; format: ADME, organism-based; details: in vivo
[5] = Protein binding in human plasma measured after 4 hrs by LC-MS/MS analysis; format: ADME, cell-free; details: read-out: PPB (converted)
[6] = Metabolic stability in Sprague-Dawley rat liver microsomes assessed as parent compound remaining at 10 uM preincubated for 10 mins in water bath followed by NADPH addition and measured after 60 mins by LC-MS/MS analysis; format: ADME, Microsome; details: read-out: Stability
[7] = Metabolic stability in Beagle dog liver microsomes assessed as parent compound remaining at 10 uM preincubated for 10 mins in water bath followed by NADPH addition and measured after 60 mins by LC-MS/MS analysis; format: ADME, Canis lupus familiaris, Microsome; details: read-out: Stability
[8] = Metabolic stability in CD-1 mouse liver microsomes assessed as parent compound remaining at 10 uM preincubated for 10 mins in water bath followed by NADPH addition and measured after 60 mins by LC-MS/MS analysis; format: ADME, Microsome; details: read-out: Stability
[9] = Metabolic stability in cynomolgus monkey liver microsomes assessed as parent compound remaining at 10 uM preincubated for 10 mins in water bath followed by NADPH addition and measured after 60 mins by LC-MS/MS analysis; format: ADME, Macaca fascicularis, Microsome; details: read-out: Stability
[10] = Clearance in CD-1 mouse cryopreserved hepatocytes incubated for 10 mins under shaking condition by LC-MS/MS analysis; format: ADME, cell-based, Hepatocyte; details: read-out: CLH

SMILES: CNC(=O)[C@H](C)Cn1cnc2ccc(-c3cnc(OC)c(NS(=O)(=O)c4ccc(F)cc4Cl)c3)cc2c1=O
- Cmax [1]: 37 µM
- CL/F [2]: 0.252 L/h/kg
- inhibition in vivo at 30 mg/kg (BT-474): 73%
- Vd [3]: 0.321 L/kg
- clearance [4]: 0.317 L/h/kg
- fraction unbound at 4 h [5]: 0.014
- remaining at 1 h, 10 µM [6]: 32%
- remaining at 1 h, 10 µM [7]: 53.9%
- remaining at 1 h, 10 µM [8]: 32.7%
- remaining at 1 h, 10 µM [9]: 13.7%
- CLint scaled [10]: 38.5 L/h/kg
